From ChEMBL document CHEMBL1125797, “Synthesis, characterization and myocardial uptake of cationic bis(arene)technetium(I) complexes” (J Med Chem, 1991)

Columns and labels:
Rattus norvegicus [1] = test: Biodistribution of compound in rat muscle at 360 min after intravenous administration; type: ADME, organism-based, Muscle tissue; details: in vivo, 6 h
Procedure, shortened: (§1)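 Rats received the 99mTc complex in normal saline (~12.5 μCi/mL) by lateral tail vein injection at ~25 μCi/kg and were killed by cervical dislocation at the stated time. Tissues were washed with saline, blotted, weighed and γ-counted to give percent injected dose/g. Time-course values are averages of male and female rats.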

Rattus norvegicus [2] = test: Biodistribution of compound in rat muscle at 45 min after intravenous administration; type: ADME, organism-based, Muscle tissue; details: in vivo, 0.75 h; procedure, shortened: as §1
Rattus norvegicus [3] = test: Biodistribution of compound in rat gonads at 90 min after intravenous administration; type: ADME, organism-based, Gonad; details: in vivo, 1.5 h
Procedure, shortened: (§2)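 Time course in Sprague-Dawley rats after lateral tail-vein injection of the 99mTc complex in normal saline (~12.5 μCi/mL) at ~25 μCi/kg. Tissues were sampled at the stated times, washed with saline, blotted, weighed and γ-counted to give percent injected dose per g. Values are averages of male and female rats.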

Rattus norvegicus [4] = test: Biodistribution of compound in rat bone at 90 min after intravenous administration; type: ADME, organism-based, Bone element; details: in vivo, 1.5 h; procedure, shortened: as §2
Rattus norvegicus [5] = test: Biodistribution of compound in rat heart at 1440 min after intravenous administration; type: ADME, organism-based; details: in vivo, 24 h; procedure, shortened: as §2
Rattus norvegicus [6] = test: Biodistribution of compound in rat lungs at 360 min after intravenous administration; type: ADME, organism-based, Lung; details: in vivo, 6 h; procedure, shortened: as §1
Rattus norvegicus [7] = test: Biodistribution of compound in rat eye at 45 min after intravenous administration; type: ADME, organism-based; details: in vivo, 0.75 h; procedure, shortened: as §2
Rattus norvegicus [8] = test: Biodistribution of compound in rat bone at 180 min after intravenous administration; type: ADME, organism-based, Bone element; details: in vivo, 3 h; procedure, shortened: as §2
Rattus norvegicus [9] = test: Biodistribution of compound in rat blood at 1440 min after intravenous administration; type: ADME, organism-based; details: in vivo, 24 h; procedure, shortened: as §2
Rattus norvegicus [10] = test: Biodistribution of compound in rat eye at 180 min after intravenous administration; type: ADME, organism-based; details: in vivo, 3 h; procedure, shortened: as §2
Rattus norvegicus [11] = test: Biodistribution of compound in rat eye at 5 min after intravenous administration; type: ADME, organism-based; details: in vivo; procedure, shortened: as §2
Rattus norvegicus [12] = test: Biodistribution of compound in rat urine at 1440 min after intravenous administration; type: ADME, organism-based; details: in vivo, 24 h; procedure, shortened: as §1
Rattus norvegicus [13] = test: Biodistribution of compound in rat blood at 45 min after intravenous administration; type: ADME, organism-based; details: in vivo, 0.75 h; procedure, shortened: as §2
Rattus norvegicus [14] = test: Biodistribution of compound in rat bone marrow at 180 min after intravenous administration; type: ADME, organism-based; details: in vivo, 3 h; procedure, shortened: as §2
Rattus norvegicus [15] = test: Biodistribution of compound in rat bone marrow at 90 min after intravenous administration; type: ADME, organism-based; details: in vivo, 1.5 h; procedure, shortened: as §2
Rattus norvegicus [16] = test: Biodistribution of compound in rat liver at 90 min after intravenous administration; type: ADME, organism-based; details: in vivo, 1.5 h; procedure, shortened: as §1
Rattus norvegicus [17] = test: Biodistribution of compound in rat kidney at 45 min after intravenous administration; type: ADME, organism-based; details: in vivo, 0.75 h; procedure, shortened: as §2
Rattus norvegicus [18] = test: Biodistribution of compound in rat feces at 1440 min after intravenous administration; type: ADME, organism-based; details: in vivo, 24 h
Rattus norvegicus [19] = test: Biodistribution of compound in rat eye at 360 min after intravenous administration; type: ADME, organism-based; details: in vivo, 6 h; procedure, shortened: as §2
Rattus norvegicus [20] = test: Biodistribution of compound in rat lungs at 45 min after intravenous administration; type: ADME, organism-based, Lung; details: in vivo, 0.75 h; procedure, shortened: as §1
Rattus norvegicus [21] = test: Biodistribution of compound in rat muscle at 5 min after intravenous administration; type: ADME, organism-based, Muscle tissue; details: in vivo; procedure, shortened: as §1
Rattus norvegicus [22] = test: Biodistribution of compound in rat gonads at 1440 min after intravenous administration; type: ADME, organism-based, Gonad; details: in vivo, 24 h; procedure, shortened: as §2
Rattus norvegicus [23] = test: Biodistribution of compound in rat blood at 90 min after intravenous administration; type: ADME, organism-based; details: in vivo, 1.5 h; procedure, shortened: as §2
Rattus norvegicus [24] = test: Biodistribution of compound in rat muscle at 90 min after intravenous administration; type: ADME, organism-based, Muscle tissue; details: in vivo, 1.5 h; procedure, shortened: as §1
Rattus norvegicus [25] = test: Biodistribution of compound in rat lung after 5 min of administration.; type: ADME, organism-based; details: in vivo
Procedure, shortened: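 Female Sprague-Dawley rats (150–200 g) received the complex in normal saline (~12.5 μCi/mL) through a lateral tail vein at ~25 μCi/kg. Rats were killed by cervical dislocation 5 min after injection. Tissues were washed with saline, blotted, weighed and γ-counted to give percent injected dose/g tissue.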

Rattus norvegicus [26] = test: Biodistribution of compound in rat kidney at 1440 min after intravenous administration; type: ADME, organism-based; details: in vivo, 24 h; procedure, shortened: as §2
Rattus norvegicus [27] = test: Biodistribution of compound in rat heart at 90 min after intravenous administration; type: ADME, organism-based; details: in vivo, 1.5 h; procedure, shortened: as §2
Rattus norvegicus [28] = test: Biodistribution of compound in rat gonads at 180 min after intravenous administration; type: ADME, organism-based, Gonad; details: in vivo, 3 h; procedure, shortened: as §2
Rattus norvegicus [29] = test: Biodistribution of compound in rat blood at 180 min after intravenous administration; type: ADME, organism-based; details: in vivo, 3 h; procedure, shortened: as §2
Rattus norvegicus [30] = test: Biodistribution of compound in rat gonads at 360 min after intravenous administration; type: ADME, organism-based, Gonad; details: in vivo, 6 h; procedure, shortened: as §2
Rattus norvegicus [31] = test: Biodistribution of compound in rat liver at 45 min after intravenous administration; type: ADME, organism-based; details: in vivo, 0.75 h; procedure, shortened: as §1
Rattus norvegicus [32] = test: Biodistribution of compound in rat bone marrow at 1440 min after intravenous administration; type: ADME, organism-based; details: in vivo, 24 h; procedure, shortened: as §2
Rattus norvegicus [33] = test: Biodistribution of compound in rat muscle at 180 min after intravenous administration; type: ADME, organism-based, Muscle tissue; details: in vivo, 3 h; procedure, shortened: as §1
Rattus norvegicus [34] = test: Biodistribution of compound in rat bone marrow at 45 min after intravenous administration; type: ADME, organism-based; details: in vivo, 0.75 h; procedure, shortened: as §2
Rattus norvegicus [35] = test: Biodistribution of compound in rat gonads at 5 min after intravenous administration; type: ADME, organism-based, Gonad; details: in vivo; procedure, shortened: as §2
Rattus norvegicus [36] = test: Biodistribution of compound in rat feces at 360 min after intravenous administration; type: ADME, organism-based; details: in vivo, 6 h

- Dose/g (Rattus norvegicus [1]): 31 % dose/organ
- Dose/g (Rattus norvegicus [2]): 30 % dose/organ
- Dose/g (Rattus norvegicus [3]): 0.074 % dose
- Dose/g (Rattus norvegicus [4]): 3.5 % dose/organ
- Dose/g (Rattus norvegicus [5]): 1.27 % dose
- Dose/g (Rattus norvegicus [6]): 0.7 % dose/organ
- Dose/g (Rattus norvegicus [7]): 0.023 % dose
- Dose/g (Rattus norvegicus [8]): 2.2 % dose/organ
- Dose/ml (Rattus norvegicus [9]): 0.07 % dose
- Dose/g (Rattus norvegicus [10]): 0.02 % dose
- Dose/g (Rattus norvegicus [11]): 0.03 % dose
- Dose/ml (Rattus norvegicus [12]): 20 % dose
- Dose/ml (Rattus norvegicus [13]): 0.51 % dose
- Dose/g (Rattus norvegicus [14]): 0.2 % dose/organ
- Dose/g (Rattus norvegicus [15]): 0.28 % dose/organ
- Dose/g (Rattus norvegicus [16]): 2.5 % dose/organ
- Dose/g (Rattus norvegicus [17]): 5.4 % dose
- Dose/g (Rattus norvegicus [18]): 30 % dose
- Dose/g (Rattus norvegicus [19]): 0.022 % dose
- Dose/g (Rattus norvegicus [20]): 1.5 % dose/organ
- Dose/g (Rattus norvegicus [21]): 44 % dose/organ
- Dose/g (Rattus norvegicus [22]): 0.019 % dose
- Dose/ml (Rattus norvegicus [23]): 0.3 % dose
- Dose/g (Rattus norvegicus [24]): 42 % dose/organ
- Dose/g (Rattus norvegicus [25]): 1.3%
- Dose/g (Rattus norvegicus [26]): 0.2 % dose
- Dose/g (Rattus norvegicus [27]): 2.78 % dose
- Dose/g (Rattus norvegicus [28]): 0.58 % dose
- Dose/ml (Rattus norvegicus [29]): 0.19 % dose
- Dose/g (Rattus norvegicus [30]): 0.039 % dose
- Dose/g (Rattus norvegicus [31]): 4 % dose
- Dose/g (Rattus norvegicus [32]): 0.1 % dose/organ
- Dose/g (Rattus norvegicus [33]): 44 % dose/organ
- Dose/g (Rattus norvegicus [34]): 0.24 % dose/organ
- Dose/g (Rattus norvegicus [35]): 0.099 % dose
- Dose/g (Rattus norvegicus [36]): 0.3 % dose
Substance: Bis(1,2,3,5-tetramethylbenzene)technetium
